ABCG2 block: inhibitors of human ABCG2 transporter, ABCB1 counter-screen | hit rate 0.1% among 190,000 | inhibition, % at 6.6 µM | Q9UNQ0 | AID 1325 | IgMXP3 cells, JC-1 efflux, flow cytometry;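 active means inhibition above 80%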;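 further: 0% = DMSO and 100% = nicardipine control wells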
Target sequence (Q9UNQ0 whole entry, looked up): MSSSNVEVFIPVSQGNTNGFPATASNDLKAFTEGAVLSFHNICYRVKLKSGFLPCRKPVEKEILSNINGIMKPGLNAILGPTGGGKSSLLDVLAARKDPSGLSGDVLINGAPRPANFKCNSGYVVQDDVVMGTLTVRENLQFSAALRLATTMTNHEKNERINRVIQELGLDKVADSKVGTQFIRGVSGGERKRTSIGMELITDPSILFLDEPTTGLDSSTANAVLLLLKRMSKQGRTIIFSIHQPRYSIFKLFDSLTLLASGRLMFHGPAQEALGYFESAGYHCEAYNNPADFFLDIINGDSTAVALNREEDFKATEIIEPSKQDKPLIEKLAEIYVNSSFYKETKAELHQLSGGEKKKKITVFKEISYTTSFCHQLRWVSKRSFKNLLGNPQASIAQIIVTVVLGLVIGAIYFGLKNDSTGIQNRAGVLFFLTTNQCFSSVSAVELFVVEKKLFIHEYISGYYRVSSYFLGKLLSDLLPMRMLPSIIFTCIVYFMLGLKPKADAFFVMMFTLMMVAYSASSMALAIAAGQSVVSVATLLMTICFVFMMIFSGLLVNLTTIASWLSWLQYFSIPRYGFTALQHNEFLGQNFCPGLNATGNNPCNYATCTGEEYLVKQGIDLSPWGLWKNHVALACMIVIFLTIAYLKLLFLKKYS
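System: two drug-resistant human cell lines, ABCG2 and ABCB1; controls: nicardipine high and DMSO low controls; times: 10 min exposure at 25 °C with rotation, no wash; detection: flow cytometry of retained JC-1 fluorescence; read-out basis: percent efflux inhibition, scaled nicardipine 100% to DMSO 0%; doses: one concentration, 6.6 µM final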
MEKK2 WT-MEK5: raises or lowers MEK5 binding to wildtype human MEKK2 PB1 domain. AID 1531. bead flow cytometry, Alexa488-MEK5 binding to MEKK2 WT; actives lie on both sides. hit rate 1.1% among 290,000. binding response (% of control), % at 10 µM. Q9Y2U5; in the data active means binding response below about 67% or above about 130%
ABCB1 block: blocks JC-1 efflux by human ABCB1 transporter; P08183; CCRF-Adr cells, flow cytometry; inhibition, % at 6.6 µM; hit rate 0.067% among 190,000; in the data active means inhibition above about 40%;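 further: 0% = vehicle and 100% = reference inhibitor; higher value means more JC-1 retained so stronger ABCB1 efflux block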
MEKK2mut PB1 HTS: signal of MEK5 binding to mutant human MEKK2 PB1 domain; bead flow cytometry, Alexa488-MEK5 binding to MEKK2 mutant; percent response, % at 10 µM; hit rate 0.35% among 290,000; in the data active means percent response above about 24%, passing the limit was not always enough
MEKK3 PB1 HTS: raises or lowers MEK5 binding to the human MEKK3 PB1 domain. Q99759. bead-based flow cytometry, Alexa488-MEK5 binding to MEKK3; actives lie on both sides; 0 = blocked by unlabeled MEK5, 100 = vehicle. binding response (% of control), % at 10 µM. hit rate 1.4% among 290,000. AID 1529;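 active means binding response more than 3 SD above or below the average of its plate-row segment, actives on both sides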;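 further: Alexa488 bead fluorescence after subtracting the streptavidin-only scavenger bead signal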
MEKK2wt confirm: raises or lowers MEK5 binding to wildtype human MEKK2, retest; shares compounds with MEKK3 PB1 HTS; bead flow cytometry, Alexa488-MEK5 binding to MEKK2 WT; actives lie on both sides; binding response (% of control), % at 10 µM; hit rate 2.4% among 5,900; in the data active means binding response below about 16% or above about 210%; inactive means in between
MEKK2mut-MEK5: signal of MEK5 binding to mutant human MEKK2, retest; shares compounds with MEKK3 PB1 HTS; bead flow cytometry, Alexa488-MEK5 binding to MEKK2 mutant; percent response, % at 10 µM; hit rate 2% among 5,900; in the data active means percent response mostly above about 71%, no sharp cut-off; inactive means mostly below about 38%;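 further: higher means compound restores mutant binding toward wildtype level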
MEKK3-MEK5 inh: MEKK3-MEK5 PB1 inhibition, single concentration confirmation | shares compounds with MEKK3 PB1 HTS | hit rate 1.8% among 5,900 | bead flow cytometry, Alexa488-MEK5 binding to MEKK3; hits give low values | binding response (% of control), % at 10 µM;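 active means binding response below 72% of control, or above a set upper limit, though filed actives all read lower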;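 further: 100% = DMSO only wells and 0% = binding blocked by excess unlabeled MEK5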
An asterisk follows results filed as active; / = no result shown; [ ] = remark or other dose. The list is not random: actives were taken first. Their share in the collection is about 2.3%.

SMILES | ABCG2 block | MEKK2 WT-MEK5 | ABCB1 block | MEKK2mut PB1 HTS | MEKK3 PB1 HTS | MEKK2wt confirm | MEKK2mut-MEK5 | MEKK3-MEK5 inh
Cc1ccc(NC(=O)CSc2nc3nc(C)cc(C)c3c(=O)[nH]2)cc1 | 38.9 | -1.0*[inhibitor] | 2.4 | -42.0 | 0.0*[inhibitor] | 108.0 | 5.0 | 107.0
CCc1ccc(C(=O)NCc2ccc(Cl)cc2Cl)cc1 | 1.1 | 100.0 | 0.1 | -2.0 | 99.0 | / | / | /
CSc1cccc(CN2CCN(Cc3ccccc3)C(CCO)C2)c1 (configuration not stated) | -0.1 | 58.0 | 0.3 | -15.0 | 48.0*[inhibitor] | 101.0 | 4.0 | 101.0
O=C(Cn1c(O)c(/C=C2\C=Nc3ccccc32)sc1=O)Nc1ccc2c(c1)OCO2 | -1.5 | 80.0 | -0.4 | -4.0 | 79.0*[inhibitor] | 104.0 | 12.0 | 102.0
CC1CCCC(NC(=O)Cc2ccc(Br)cc2)C1C (configuration not stated) | 0.4 | 101.0 | 0.4 | 8.0 | 131.0* | 99.0 | 2.0 | 102.0
O=C(CCc1ccccc1)NNC(=S)Nc1ccc(F)cc1 | 0.7 | 84.0 | -0.1 | -2.0 | 70.0*[inhibitor] | 101.0 | -4.0 | 93.0
COc1cccc(CNC(=O)CN2C(=O)CCSc3ccc(S(=O)(=O)N4CCCC4)cc32)c1 | / | 94.0 | / | -7.0 | 93.0 | / | / | /
CCc1ccc(OCc2cccc(C(=O)N/N=C\c3cnn(C)c3C)c2)cc1 | / | 99.0 | / | -4.0 | 99.0 | / | / | /
Cc1cc(C)c(C#N)c(SCC(O)COc2ccc(Br)cc2)n1 (configuration not stated) | / | 95.0 | / | -4.0 | 100.0 | / | / | /
CCN1C(=O)/C(=C/C=C2/Sc3ccc4ccccc4c3N2CCO)SC1=S | -8.1 | 8.0*[inhibitor] | 0.1 | -3.0 | 90.0 | 73.0 | -33.0 | 85.0
CCc1nnc(NC(=O)CSc2nnc(-c3ccncc3)n2C)s1 | -0.5 | 1.0*[inhibitor] | 0.1 | 1.0 | 2.0*[inhibitor] | 103.0 | -1.0 | 102.0
Cn1c(=O)cc(OCCCC(=O)NCc2cccnc2)c2ccccc21 | 1.9 | 51.0 | 0.1 | -16.0 | 48.0*[inhibitor] | 100.0 | -3.0 | 99.0
COc1ccc(C2=NN(C(=O)CSc3ncccn3)C(c3ccc(C)cc3)C2)cc1 (configuration not stated) | 27.9 | 89.0 | 2.2 | 3.0 | 101.0 | / | / | /
Cn1c(C(=O)NCCCN2CCc3ccccc3C2)cc2c(=O)n(C)c3ccccc3c21 | 2.5 | 143.0* | 0.4 | 16.0 | 104.0 | 122.0 | 12.0 | 101.0
S=c1[nH]nc(-c2ccc(Cl)cc2Cl)n1-c1ccc2c(c1)OCCO2 | / | 99.0 | / | 2.0 | 97.0 | / | / | /
CCn1nc(C)c(NC(=O)CC23CC4CC(CC(C4)C2)C3)c1C | 15.5 | 95.0 | 8.0 | -2.0 | 91.0 | / | / | /
Cc1ccc(N(C(=O)Cn2nnc3ccccc32)C(C(=O)NCc2ccccc2)c2ccccn2)cc1 (configuration not stated) | 1.5 | 107.0 | 1.1 | 1.0 | 128.0* | 103.0 | 6.0 | 104.0
Cc1cc(C(=O)NCCCN2CCN(c3cc(Cl)ccc3C)CC2)n(-c2ccccc2)n1 | 4.4 | 139.0* | 3.4 | 21.0 | 109.0 | 134.0 | 30.0 | 104.0
COC(=O)NNC(=O)c1ccccc1OC | 17.8 | 100.0 | 0.0 | 2.0 | 101.0 | / | / | /
CC(C)n1cnc2c(N(C)c3ccccc3)nc(N(CCN(C)C)Cc3ccccc3)nc21 | / | 175.0* | / | 22.0 | 114.0 | 137.0 | 7.0 | 103.0
Cc1ccccc1C(=O)N1CCN(CCNC(=O)C(=O)Nc2ccc(Br)cc2)CC1 | / | 94.0 | / | -3.0 | 90.0 | / | / | /
CCC(C)NCCOCCOc1ccc(F)cc1 (configuration not stated) | 0.0 | 3.0*[inhibitor] | 0.1 | -21.0 | 2.0*[inhibitor] | 101.0 | -3.0 | 99.0
Cc1occc1-c1nnc(SCC(=O)Nc2ccccc2)n1CCc1ccccc1 | 4.7 | 106.0 | 1.1 | 10.0 | 106.0 | / | / | /
CC(C)c1[nH]c(=O)c(C#N)c2c1CSC(C)(C)C2 | 0.0 | 3.0*[inhibitor] | -0.2 | -14.0 | 3.0*[inhibitor] | 100.0 | -4.0 | 98.0
Cc1c(CNC2CCC(C)CC2)c(C(=O)O)c(C)n1Cc1ccccc1 (configuration not stated) | 10.6 | 111.0 | 1.4 | 1.0 | 140.0* | 109.0 | 8.0 | 106.0
SMILES | ABCG2 block | MEKK2 WT-MEK5 | ABCB1 block | MEKK2mut PB1 HTS | MEKK3 PB1 HTS | MEKK2wt confirm | MEKK2mut-MEK5 | MEKK3-MEK5 inh
Cc1cc(C)n(-c2nnc(C)n2N)n1 | -2.6 | 113.0 | -0.1 | 9.0 | 105.0 | / | / | /
COc1ccc(N(CC(=O)N2CCN(Cc3ccccc3)CC2)S(C)(=O)=O)cc1OC | / | 102.0 | / | 3.0 | 101.0 | / | / | /
Cc1cc2cc(CNS(=O)(=O)c3ccccc3)ccc2n1C | 0.0 | 39.0*[inhibitor] | 0.0 | -20.0 | 61.0 | 50.0 | -14.0 | 73.0
COc1cccc(-n2cc(C(=O)NCCCOC(C)C)c3ccccc3c2=O)c1 | / | 108.0 | / | 12.0 | 111.0 | / | / | /
COc1ccc(CCNc2nc(-c3sc(N)nc3C)cs2)cc1OC | 65.1 | 102.0 | 0.8 | -1.0 | 101.0 | / | / | /
COc1cc(CNc2ccc(O)cc2)cc(Br)c1OCc1ccccc1 | 3.4 | 111.0 | 0.9 | 0.0 | 101.0 | / | / | /
CCNCC(=O)N1c2ccccc2CCc2ccc(NC(=O)OC(C)C)cc21 | / | 137.0* | / | 7.0 | 106.0 | 127.0 | 18.0 | 106.0
CNC(=O)CSc1nnc(C(C)C)n1C | 1.2 | 122.0 | 0.4 | 5.0 | 136.0* | 93.0 | -6.0 | 96.0
COc1cc(=O)[nH]c(SCC(=O)Nc2nc3c(s2)CCCC3)n1 | / | 109.0 | / | 8.0 | 105.0 | / | / | /
O=C(CN1N=C(c2ccccc2)CCC1=O)NCc1ccco1 | 10.9 | 96.0 | 1.0 | -1.0 | 109.0 | / | / | /
COc1ccc(C(=O)NCC(=O)OCC(=O)NCCC2=CCCCC2)cc1 | 3.1 | 96.0 | 0.3 | -3.0 | 100.0 | / | / | /
CCN1C(c2ccccc2)=C(c2ccccc2)S/C1=C\C=C1/SC(=S)N(C)C1=O | / | -8.0* | / | -22.0 | 33.0*[inhibitor] | 46.0 | -44.0 | 70.0*
Cc1ccc(C(=O)Nc2cccc3cccnc23)cc1C | / | 108.0 | / | 4.0 | 111.0 | / | / | /
CCOc1cccc2c1OC(c1cc(OC)c(OC)c(OC)c1)N1N=C(c3ccc(C)o3)CC21 (configuration not stated) | 1.3 | 6.0* | 0.4 | 8.0 | 15.0*[inhibitor] | 93.0 | -9.0 | 100.0
O=C(NNC(=O)c1ccc(S(=O)(=O)N2CCCCC2)cc1)c1ccc(F)cc1 | / | 98.0 | / | 9.0 | 99.0 | / | / | /
N#Cc1ccc(C(=O)NCC2CCCCC2)cc1 | / | 104.0 | / | 3.0 | 103.0 | / | / | /
